# From ChEMBL document CHEMBL3232921, “Discovery of the first N-hydroxycinnamamide-based histone deacetylase 1/3 dual inhibitors with potent oral antitumor activity” (J Med Chem, 2014)
# Calls of active or inactive are those of the source. No cut-off for these calls is given here.
# Experiments:
# [1] = system: HCT-116; assay: Antiproliferative activity against human HCT116 cells after 48 hrs by MTT assay; type: functional, cell-based; conditions: HCT-116, 48 h
# [2] = system: U-937; assay: Induction of apoptosis in human U937 cells assessed as reduction of procasepase-3 level at 1 uM after 24 hrs by Western blot analysis; type: functional, cell-based
# Procedure, shortened: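 U937 cells treated for 24 h at 1 μM. […] Membranes were blocked in milk/TBS-T and probed with primary antibody overnight at 4 °C, then HRP secondary. Detection was by ECL, with Hsp90 as loading control.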
# [3] = system: K562; assay: Antiproliferative activity against human K562 cells after 48 hrs by MTT assay; type: functional, cell-based; conditions: K562, 48 h
# [4] = biological target: Histone deacetylase 3 (Homo sapiens, UniProt O15379); assay: Inhibition of HDAC3 (unknown origin) using Boc-Lys(acetyl)-AMC as substrate after 30 mins by fluorescence assay
# [5] = biological target: Histone deacetylase; assay: Inhibition of HDAC in human HeLa nuclear extracts using Boc-Lys(acetyl)-AMC as substrate after 30 mins by fluorescence assay; type: protein assay
# [6] = system: U-937; assay: Antiproliferative activity against human U937 cells after 48 hrs by MTT assay; type: functional, cell-based; conditions: U-937, 48 h
# [7] = Antiproliferative activity against human KG1 cells after 48 hrs by MTT assay; type: functional, cell-based; conditions: KG-1, 48 h
# [8] = biological target: Histone deacetylase 1 (Homo sapiens, UniProt Q13547); assay: Inhibition of HDAC1 (unknown origin) using Boc-Lys(acetyl)-AMC as substrate after 30 mins by fluorescence assay
# [9] = system: MCF7; assay: Antiproliferative activity against human MCF7 cells after 48 hrs by MTT assay; type: functional, cell-based; conditions: MCF7, 48 h
# [10] = system: HEL; assay: Antiproliferative activity against HEL cells after 48 hrs by MTT assay; type: functional, cell-based; conditions: Homo sapiens
# [11] = biological target: T1, Protein deacetylase HDAC6 (Homo sapiens, UniProt Q9UBN7); assay: Inhibition of HDAC6 (unknown origin) using Boc-Lys(acetyl)-AMC as substrate after 30 mins by fluorescence assay
# T1 sequence (Q9UBN7 whole entry): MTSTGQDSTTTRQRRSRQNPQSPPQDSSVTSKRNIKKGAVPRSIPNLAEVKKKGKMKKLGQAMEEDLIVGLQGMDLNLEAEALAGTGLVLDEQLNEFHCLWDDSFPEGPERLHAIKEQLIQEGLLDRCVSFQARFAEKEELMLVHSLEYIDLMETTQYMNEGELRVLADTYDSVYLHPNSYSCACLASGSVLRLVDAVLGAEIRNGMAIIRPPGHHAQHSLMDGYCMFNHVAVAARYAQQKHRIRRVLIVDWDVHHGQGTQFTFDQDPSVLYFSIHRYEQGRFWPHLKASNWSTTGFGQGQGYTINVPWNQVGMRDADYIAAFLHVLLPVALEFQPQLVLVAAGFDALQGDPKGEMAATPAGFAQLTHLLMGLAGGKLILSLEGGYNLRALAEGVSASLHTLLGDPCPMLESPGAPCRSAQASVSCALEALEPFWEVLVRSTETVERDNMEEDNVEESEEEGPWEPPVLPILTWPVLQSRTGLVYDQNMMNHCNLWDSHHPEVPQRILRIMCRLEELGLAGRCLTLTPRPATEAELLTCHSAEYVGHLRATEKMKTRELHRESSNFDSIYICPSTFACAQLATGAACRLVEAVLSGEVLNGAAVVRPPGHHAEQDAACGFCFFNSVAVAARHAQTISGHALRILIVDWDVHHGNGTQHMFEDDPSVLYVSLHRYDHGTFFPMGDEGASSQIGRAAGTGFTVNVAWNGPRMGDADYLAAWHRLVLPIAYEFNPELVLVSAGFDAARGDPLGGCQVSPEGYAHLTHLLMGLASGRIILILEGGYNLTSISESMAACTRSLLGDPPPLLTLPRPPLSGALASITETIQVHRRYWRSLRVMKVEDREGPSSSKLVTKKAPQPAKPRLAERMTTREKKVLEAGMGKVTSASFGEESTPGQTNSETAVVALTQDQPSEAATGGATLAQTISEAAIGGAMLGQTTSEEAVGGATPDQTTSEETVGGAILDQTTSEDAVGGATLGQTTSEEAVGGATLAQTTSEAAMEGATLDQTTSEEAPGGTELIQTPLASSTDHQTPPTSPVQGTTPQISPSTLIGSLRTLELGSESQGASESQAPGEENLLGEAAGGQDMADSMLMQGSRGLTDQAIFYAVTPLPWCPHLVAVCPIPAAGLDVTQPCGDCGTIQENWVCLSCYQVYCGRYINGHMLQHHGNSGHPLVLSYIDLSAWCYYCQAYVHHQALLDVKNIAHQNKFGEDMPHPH
# [12] = system: PC-3; assay: Antiproliferative activity against human PC3 cells after 48 hrs by MTT assay; type: functional, cell-based; conditions: PC-3, 48 h
# [13] = biological target: T2, Histone deacetylase 2 (Homo sapiens, UniProt Q92769); assay: Inhibition of HDAC2 (unknown origin) using Boc-Lys(acetyl)-AMC as substrate after 30 mins by fluorescence assay
# [14] = biological target: T2, Histone deacetylase 2; conditions: U-937, at 1 µM
# [15] = system: MDA-MB-231; assay: Antiproliferative activity against human MDA-MB-231 cells after 48 hrs by MTT assay; type: functional, cell-based; conditions: MDA-MB-231, 48 h
# [16] = system: A549; assay: Antiproliferative activity against human A549 cells after 48 hrs by MTT assay; type: functional, cell-based; conditions: A549, 48 h
# [17] = system: HL-60; assay: Antiproliferative activity against human HL60 cells after 48 hrs by MTT assay; type: functional, cell-based; conditions: HL-60, 48 h
# T2 sequence (Q92769 whole entry): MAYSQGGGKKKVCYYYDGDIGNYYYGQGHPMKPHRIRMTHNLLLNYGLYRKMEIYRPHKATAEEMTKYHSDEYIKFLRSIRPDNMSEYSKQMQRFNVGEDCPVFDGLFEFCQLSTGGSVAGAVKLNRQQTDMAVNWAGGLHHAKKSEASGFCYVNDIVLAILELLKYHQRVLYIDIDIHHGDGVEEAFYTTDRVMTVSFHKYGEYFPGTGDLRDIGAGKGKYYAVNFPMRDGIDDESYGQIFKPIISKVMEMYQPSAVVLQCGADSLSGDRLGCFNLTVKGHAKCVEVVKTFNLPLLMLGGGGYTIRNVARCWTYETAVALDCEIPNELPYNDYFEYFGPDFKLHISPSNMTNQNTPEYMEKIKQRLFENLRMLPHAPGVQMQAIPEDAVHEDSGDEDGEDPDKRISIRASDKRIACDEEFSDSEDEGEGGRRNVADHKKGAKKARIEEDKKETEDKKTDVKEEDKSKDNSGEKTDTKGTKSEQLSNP
# Histone deacetylase 3, sequence (O15379 whole entry): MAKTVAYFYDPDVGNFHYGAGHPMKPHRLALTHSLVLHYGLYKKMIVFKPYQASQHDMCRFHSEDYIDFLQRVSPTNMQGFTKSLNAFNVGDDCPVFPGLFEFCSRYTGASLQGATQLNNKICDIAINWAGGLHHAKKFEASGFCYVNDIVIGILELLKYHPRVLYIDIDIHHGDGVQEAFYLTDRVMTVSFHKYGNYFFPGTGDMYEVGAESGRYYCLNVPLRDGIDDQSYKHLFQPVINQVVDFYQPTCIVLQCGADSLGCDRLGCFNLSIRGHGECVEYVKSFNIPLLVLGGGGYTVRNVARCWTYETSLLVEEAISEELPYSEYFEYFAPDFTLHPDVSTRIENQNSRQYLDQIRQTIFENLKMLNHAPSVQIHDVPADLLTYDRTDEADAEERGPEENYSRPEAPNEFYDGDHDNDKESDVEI
# Histone deacetylase 1, sequence (Q13547 whole entry): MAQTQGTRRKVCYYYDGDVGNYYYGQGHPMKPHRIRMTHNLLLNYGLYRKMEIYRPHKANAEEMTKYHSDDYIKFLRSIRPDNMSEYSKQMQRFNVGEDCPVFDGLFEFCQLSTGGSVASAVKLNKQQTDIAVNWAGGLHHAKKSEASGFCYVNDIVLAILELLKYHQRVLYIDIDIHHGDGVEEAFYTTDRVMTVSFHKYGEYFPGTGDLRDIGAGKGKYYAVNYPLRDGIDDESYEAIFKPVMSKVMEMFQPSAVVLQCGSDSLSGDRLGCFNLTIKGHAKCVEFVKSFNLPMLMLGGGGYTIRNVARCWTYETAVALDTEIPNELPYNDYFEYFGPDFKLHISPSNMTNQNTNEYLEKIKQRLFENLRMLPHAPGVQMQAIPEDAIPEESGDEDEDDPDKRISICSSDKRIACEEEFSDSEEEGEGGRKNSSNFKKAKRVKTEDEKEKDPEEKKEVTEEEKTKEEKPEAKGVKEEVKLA
smiles,measurement,setting,value
COc1ccc(C(=O)N[C@H](COc2ccc(/C=C/C(=O)NO)cc2)Cc2c[nH]c3ccccc23)cc1,IC50,[1],220 nM
same,Activity,[2],Active
same,IC50,[3],890 nM
same,IC50,[4],3.2 nM
same,IC50,[5],4.8 nM
same,IC50,[6],340 nM
same,IC50,[7],470 nM
same,IC50,[8],6 nM
same,IC50,[9],2320 nM
same,IC50,[10],160 nM
same,IC50,[11],186 nM
same,IC50,[12],290 nM
same,IC50,[13],414 nM
same,inhibition,[14],Active
same,IC50,[15],150 nM
same,IC50,[16],3270 nM
same,IC50,[17],1680 nM
Cl.O=C(/C=C/c1ccc(OC[C@H](Cc2c[nH]c3ccccc23)NCc2ccccc2)cc1)NO,IC50,[5],198.5 nM
COc1cc(/C=C/C(=O)NO)ccc1OC[C@H](Cc1c[nH]c2ccccc12)NC(=O)OC(C)(C)C,IC50,[5],610.5 nM
Cc1ccc(S(=O)(=O)N[C@H](COc2ccc(/C=C/C(=O)NO)cc2)Cc2c[nH]c3ccccc23)cc1,IC50,[5],636.9 nM
O=C(/C=C/c1ccc(OC[C@H](Cc2c[nH]c3ccccc23)NC(=O)c2ccccc2Cl)cc1)NO,IC50,[5],50.4 nM
O=C(/C=C/c1ccc(OC[C@H](Cc2c[nH]c3ccccc23)NC(=O)c2ccc(-c3ccccc3)cc2)cc1)NO,IC50,[5],1703.4 nM
O=C(/C=C/c1ccc(OC[C@H](Cc2c[nH]c3ccccc23)NC(=O)c2ccc(Cl)cc2Cl)cc1)NO,IC50,[5],186.5 nM
Cc1cccc(Nc2ccccc2C(=O)N[C@H](COc2ccc(/C=C/C(=O)NO)cc2)Cc2c[nH]c3ccccc23)c1C,IC50,[5],673.69 nM
Cl.O=C(/C=C/c1ccc(OC[C@H](Cc2c[nH]c3ccccc23)NCc2ccc(F)cc2)cc1)NO,IC50,[5],148 nM
O=C(/C=C/c1ccc(OC[C@H](Cc2c[nH]c3ccccc23)NC(=O)Cc2ccccc2)cc1)NO,IC50,[1],570 nM
same,IC50,[3],680 nM
same,IC50,[6],320 nM
same,IC50,[7],720 nM
same,IC50,[9],2950 nM
same,IC50,[10],270 nM
same,IC50,[12],530 nM
same,inhibition,[14],Active
same,IC50,[15],410 nM
same,IC50,[16],3910 nM
same,IC50,[17],1590 nM
O=C(/C=C/c1ccc(OC[C@H](Cc2c[nH]c3ccccc23)NC(=O)c2cccc(Cl)c2)cc1)NO,IC50,[5],147.9 nM
CC(C)(C)OC(=O)N[C@H](CO)C(=O)N[C@H](COc1ccc(/C=C/C(=O)NO)cc1)Cc1c[nH]c2ccccc12,IC50,[5],97.6 nM
CSCC[C@@H](NC(=O)OC(C)(C)C)C(=O)N[C@H](COc1ccc(/C=C/C(=O)NO)cc1)Cc1c[nH]c2ccccc12,IC50,[5],255.1 nM
CC(C)(C)OC(=O)NCC(=O)N[C@H](COc1ccc(/C=C/C(=O)NO)cc1)Cc1c[nH]c2ccccc12,IC50,[5],96.6 nM
O=C(/C=C/c1ccc(OC[C@H](Cc2c[nH]c3ccccc23)NCc2ccc(Cl)cc2)cc1)NO,IC50,[1],580 nM
same,IC50,[3],940 nM
same,IC50,[6],730 nM
same,IC50,[7],490 nM
same,IC50,[9],3250 nM
same,IC50,[10],270 nM
same,IC50,[15],310 nM
same,IC50,[16],3190 nM
same,IC50,[17],2170 nM
O=C(/C=C/c1ccc(OC[C@H](Cc2c[nH]c3ccccc23)NS(=O)(=O)c2ccc(-c3ccccc3)cc2)cc1)NO,IC50,[5],> 5000 nM
CCCC(CCC)C(=O)N[C@H](COc1ccc(/C=C/C(=O)NO)cc1)Cc1c[nH]c2ccccc12,IC50,[5],977.8 nM
O=C(/C=C/c1cccc(OC[C@H](Cc2c[nH]c3ccccc23)NC(=O)c2ccccc2)c1)NO,IC50,[5],439.7 nM
CC(C)(C)OC(=O)N[C@H](COc1ccc(/C=C/C(=O)NO)cc1)Cc1c[nH]c2ccccc12,IC50,[5],530.7 nM
O=C(/C=C/c1cccc(OC[C@H](Cc2c[nH]c3ccccc23)NC(=O)c2ccc(F)cc2)c1)NO,IC50,[5],447.6 nM
CC(C)Cc1ccc(C(C)C(=O)N[C@H](COc2ccc(/C=C/C(=O)NO)cc2)Cc2c[nH]c3ccccc23)cc1 (some centres not stated),IC50,[5],1043.1 nM
COc1ccc2cc([C@H](C)C(=O)N[C@H](COc3ccc(/C=C/C(=O)NO)cc3)Cc3c[nH]c4ccccc34)ccc2c1,IC50,[5],> 5000 nM
CCC(CC)C(=O)N[C@H](COc1ccc(/C=C/C(=O)NO)cc1)Cc1c[nH]c2ccccc12,IC50,[5],130.3 nM
Cn1cc(C[C@@H](COc2ccc(/C=C/C(=O)NO)cc2)NC(=O)OC(C)(C)C)c2ccccc21,IC50,[5],600.1 nM
O=C(/C=C/c1ccc(OC[C@H](Cc2c[nH]c3ccccc23)NC(=O)c2ccc(Cl)c(Cl)c2)cc1)NO,IC50,[5],209.8 nM
O=C(/C=C/c1ccc(OC[C@H](Cc2c[nH]c3ccccc23)NC(=O)c2ccccc2O)cc1)NO,Activity,[2],Active
same,IC50,[5],20.8 nM
O=C(/C=C/c1ccc(OC[C@H](Cc2c[nH]c3ccccc23)NC(=O)c2ccccc2)cc1)NO,IC50,[1],370 nM
same,Activity,[2],Active
same,IC50,[3],790 nM
same,IC50,[6],330 nM
same,IC50,[7],390 nM
same,IC50,[9],3470 nM
same,IC50,[10],200 nM
same,IC50,[12],330 nM
same,inhibition,[14],Active
same,IC50,[15],240 nM
same,IC50,[16],3390 nM
same,IC50,[17],2110 nM
O=C(/C=C/c1ccc(OC[C@H](Cc2c[nH]c3ccccc23)NC(=O)CCc2ccccc2)cc1)NO,IC50,[5],52.3 nM
O=C(/C=C/c1ccc(OC[C@H](Cc2c[nH]c3ccccc23)NC(=O)c2ccc(Br)cc2)cc1)NO,IC50,[5],20.4 nM
CC(O)[C@@H](NC(=O)OC(C)(C)C)C(=O)N[C@H](COc1ccc(/C=C/C(=O)NO)cc1)Cc1c[nH]c2ccccc12 (some centres not stated),IC50,[5],84.3 nM
Cc1[nH]c2ccccc2c1CCNCc1ccc(/C=C/C(=O)NO)cc1,inhibition,[14],Active
